Measurements of several laboratories.
Protocols differ between the studies behind these lines.
Target: Dual specificity protein kinase CLK1 (CLK1, Homo sapiens, UniProt P49759)

SMILES	assay	conditions	endpoint	result
Cc1ccc(C(=O)Nc2ccc(CN3CCN(C)CC3)c(C(F)(F)F)c2)cc1C#Cc1cnc2cccnn12	enzyme activity, inhibitor	23.5 nM	remaining activity	38%
CNC(=O)c1ccc(Nc2ncc(C(F)(F)F)c(NCc3nccnc3N(C)S(C)(=O)=O)n2)cc1	cell-free assay, competition with immobilised ligand	0.1 µM	remaining binding	23%
O=C(Nc1cnn(-c2csc(C(=O)NC3COC3)c2)c1)Nc1ccccc1Cl	enzyme activity, inhibitor	5 µM	remaining activity	81%
CC/C(=N\NC(=O)NCc1cccc(O)c1)c1ccc(O)c(C)c1O	enzyme activity, inhibitor	0.1 µM	inhibition	0.7%
COc1cc2c(Nc3ccc(Br)cc3F)ncnc2cc1OCC1CCN(C)CC1	cell-free assay	0.5 µM	remaining signal	105%
CC(C)(C)c1nc(-c2cccc(NS(=O)(=O)c3c(F)cccc3F)c2F)c(-c2ccnc(N)n2)s1	enzyme activity, inhibitor, radiometric	1 µM	remaining activity	89%
CNCc1ccccc1-c1csc([C@H](C)Nc2nc(C)nc3cc(OC)c(OC)cc23)c1	cell-free assay, competition with immobilised ligand	1 µM	remaining binding	95%
COc1cc(Cl)c(C(=O)N[C@@H](CN[C@H]2CC[C@@H](N)CC2)Cc2ccc(C#N)cc2)cc1-c1ccc(CN[C@H](C)c2ccc(C)cc2)o1	enzyme activity, inhibitor	1 µM	remaining activity	91%
COc1cc2ncnc(Nc3ccc(Oc4ccccc4)cc3C)c2cc1OC	enzyme activity, inhibitor	1 µM	inhibition	3%
Cn1cnc(Br)c1C1=CN(c2ncnc3[nH]cnc23)CCS1	enzyme activity, inhibitor, radiometric	2 µM	inhibition	96.1%
O=C(N1CCS(=O)(=O)CC1)N1C[C@H](c2ccc(OC(F)(F)F)cc2)C[C@H](c2nc(C3CC3)no2)C1	cell-free assay, competition with immobilised ligand	1 µM	remaining binding	98%
Cc1cc(NC(=O)c2cccc3cc(-c4cccc5[nH]nc(N)c45)ccc23)ccc1F	enzyme activity, inhibitor	0.1 µM	activity vs control	97%
Nc1ncnc2occ(-c3ccc(NC(=O)Nc4cc(C(F)(F)F)ccc4F)cc3)c12	cell-free assay, inhibitor	20 µM	remaining signal	0.65%
O=C(NCc1ncc(C(F)(F)F)cc1Cl)c1ccc2c(c1)C1(CCS(=O)(=O)CC1)[C@H](C1CC1)N2S(=O)(=O)c1ccc(F)cc1	cell-free assay, competition with immobilised ligand	1 µM	remaining binding	100%
COc1cc(-c2cc(-c3ccc(N4CCNCC4)cc3)cnc2C)cc(OC)c1OC	enzyme activity, inhibitor	1 µM	inhibition	1%
O=C(O)c1cc(-c2ccc(C3CCNCC3)cc2)c2ccc(-c3ccc(C(F)(F)F)cc3)cc2c1	cell-free assay, competition with immobilised ligand	1 µM	remaining binding	100%
O=C1Nc2ccc(Cl)cc2C1=Cc1cc(Cl)c(O)c(Cl)c1	cell-free assay	0.5 µM	remaining signal	85%
c1nc2c(Nc3ccc4c(c3)OCCO4)nc(Nc3ccc4c(c3)OCCO4)nc2[nH]1	enzyme activity, inhibitor	10 µM	activity vs control	2.2%
CCc1ccccc1C(=O)Nc1n[nH]c2c(C)c(F)c(C3C(C#N)=C(C)N(C)C(C)=C3C#N)cc12	cell-free assay, competition with immobilised ligand	1 µM	remaining binding	84%
C[S+]([O-])c1ccc(-c2nc(-c3ccncc3)c(-c3ccc(F)cc3)[nH]2)cc1 (stereo not shown)	cell-free assay	0.5 µM	remaining signal	101%
Cc1cc(-n2nc(Cc3cc(F)cc(C(F)(F)F)c3)nc2C)ccc1C(N)=O	cell-free assay, competition with immobilised ligand	1 µM	remaining binding	86%
N#CCCc1ccc2c(c1)-c1[nH]c3ccc([N+](=O)[O-])cc3c1CC(=O)N2	cell-free assay	0.5 µM	remaining signal	99.6%
